Assay results as given in ChEMBL document CHEMBL1121925, “Isoxicam and related 4-hydroxy-N-isoxazolyl-2H-1,2-benzothiazine-3-carboxamide 1,1-dioxides. Potent nonsteroidal antiinflammatory agents” (1982).
Calls of active or inactive are those of the source. The rule behind the calls is not given here.

What was measured:
Rattus norvegicus [1] = test: Antiinflammatory activity was assessed in carrageenan-induced rat paw edema(CIRPE) test after po administration; assay type: functional; settings: read-out: MED
Method in brief: (§1)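 Male Charles-River rats, groups of 8–10; compound given orally as aqueous suspension, then 1 h later 0.05 mL of 1% carrageenin in 0.9% saline injected into plantar left hind paw. Injected and uninjected paw volumes measured 3 h later by mercury displacement to the lateral malleolus mark; difference compared statistically between treated and control groups at oral screening dose.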

Rattus norvegicus [2] = test: Antiinflammatory activity was assessed in prophylactic adjuvant induced polyarthritis(AIP) test after po administration; assay type: functional; settings: for minimal effective dose: Rattus norvegicus, po, read-out: MED
Method in brief: (§2)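 Male Charles-River-Lewis rats (150 ± 10 g), groups of 10. Day 1: heat-killed Mycobacterium butyricum in light mineral oil (250 μg/0.05 mL) injected into left hind paw. Dosing on days 1–20; sacrifice day 21, hind paw weights recorded; change taken as difference between day 1 and day 21.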

Rattus norvegicus [3] = test: Antiinflammatory activity was assessed in therapeutic adjuvant induced polyarthritis(AIP) test after po administration; assay type: functional; settings: read-out: MED
Method in brief: (§3)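 Male Charles-River-Lewis rats (150 ± 10 g) injected day 1 in left hind paw with heat-killed Mycobacterium butyricum in mineral oil (250 μg/0.05 mL). Day 14, only responders (lesions in both hind paws) randomized into groups of 10, treated days 14–27, sacrificed day 28; hind paw weight change from day 14 to day 28.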

Rattus norvegicus [4] = test: Antiinflammatory activity was assessed in therapeutic adjuvant induced polyarthritis(AIP) test after po administration.; assay type: functional; settings: read-out: MED; method in brief: as §3
Rattus norvegicus [5] = test: Antiinflammatory activity was assessed in prophylactic adjuvant induced polyarthritis(AIP) test after po administration.; assay type: functional; settings: read-out: MED; method in brief: as §2
Rattus norvegicus [6] = test: Antiinflammatory activity was assessed in carrageenan-induced rat paw edema(CIRPE) test after po administration; Inactive at 100 mg/kg; assay type: functional, organism-based; set-up: dose 100 mg/kg; method in brief: as §1

Row | SMILES | minimal effective dose (Rattus norvegicus [1]) [mg/kg] | MED (Rattus norvegicus [6]) | other results
1 | CCCCC1C(=O)N(c2ccccc2)N(c2ccccc2)C1=O [PHENYLBUTAZONE] | 37.5 |  | MED (Rattus norvegicus [2]): 1.56 mg/kg; minimal effective dose (Rattus norvegicus [2]): 1.56 mg/kg
2 | Cc1cc(NC(=O)C2=C(O)c3ccccc3S(=O)(=O)N2C)no1 [ISOXICAM] | 12.5 |  | minimal effective dose (Rattus norvegicus [2]): 1.56 mg/kg; minimal effective dose (Rattus norvegicus [3]): 1.56 mg/kg
3 | COc1ccc2c(c1)c(CC(=O)O)c(C)n2C(=O)c1ccc(Cl)cc1 [INDOMETHACIN] | 0.37 |  | minimal effective dose (Rattus norvegicus [4]): 0.39 mg/kg; minimal effective dose (Rattus norvegicus [5]): 0.39 mg/kg
4 | CC(=O)Cc1noc(C2=C(O)c3ccccc3S(=O)(=O)N2C)n1 |  | inactive | 
5 | CC(=O)Cc1noc(C2=C(O)c3ccccc3S(=O)(=O)N2)n1 |  | inactive | 
6 | Cc1cc(NC(=O)CNS(=O)(=O)c2ccccc2C(=O)O)no1 |  | inactive | 
7 | CC(=O)Oc1ccccc1C(=O)O [ASPIRIN] | 100 |  | 
8 | Cc1cc(NC(=O)CC(=O)c2ccccc2S(=O)(=O)N(C)C)no1 |  | inactive | 
